Experimental data: ChEMBL document CHEMBL3808283, “Biological Characterization and in Vivo Assessment of the Activity of a New Synthetic Macrocyclic Antifungal Compound” (J Med Chem, 2016)
In brackets after ≈: the same amount, converted by molar mass. Activity calls are given as the source filed them. The rule behind the calls is not given here.

Key:
[1] = test system: Candida albicans; experiment: Antifungal activity against Candida albicans isolate DSY448 harboring CDR1 deletion mutant at 10 uM by serial dilution assay; format: functional, organism-based
Summary of the method: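 Spot dilution assay: C. albicans cells 10-fold serially diluted from 2 × 10^7 cells/mL, with 5 µL of each dilution spotted onto YEPD agar plates containing the drug.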

[2] = test system: Candida albicans; experiment: Antifungal activity against fluconazole-susceptible Candida albicans ATCC 90028 in immunocompetent Balb/c mouse candidiasis model assessed as reduction in CFU count in spleen at 20 to 40 mg/kg/day, ip regime measured on day 7 post infection; format: functional, organism-based
Summary of the method: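 Immunocompetent BALB/c mice, 10 per strain group, injected in the lateral tail vein with 7 × 10^4 CFU of C. albicans in 200 µL sterile saline. Compound given ip daily, 100 µL of 0.1 mg/mL in DMSO/PEG 400 2:1; fluconazole control ip at 8 mg/kg/day. On day 7, spleen and kidneys were excised, weighed and homogenized in saline, then plated on YPD agar for 2 days at 30 °C. Read-out CFU/g; Wilcoxon rank-sum test, P<0.05.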

[3] = test system: Candida parapsilosis; experiment: Ratio of MIC at 24 hrs to MIC at 48 hrs for Candida parapsilosis 81E; format: functional
Summary of the method: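 MICs by EUCAST broth microdilution, with the update for non-fermenting yeasts, incubated at 37 °C. Read at 24, 48 and 72 h as the lowest concentration preventing visible growth.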

[4] = test system: Candida albicans; experiment: Antifungal activity against Candida albicans 53T up to 96 hrs by broth dilution assay; format: functional, organism-based
[5] = test system: Candida albicans; experiment: Antifungal activity against Candida albicans 15T up to 96 hrs by broth dilution assay; format: functional, organism-based
[6] = test system: Cryptococcus neoformans; experiment: Antifungal activity against Cryptococcus neoformans up to 96 hrs by broth dilution assay; format: functional, organism-based
[7] = Antifungal activity against Geotrichum silvicola up to 96 hrs by broth dilution assay; format: functional
[8] = test system: Candida albicans; experiment: Upregulation of orf19.4531 gene expression in Candida albicans SC5314 at 3 uM after 15 mins by microarray method relative to control; format: functional
Summary of the method: (§1)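 Log-phase cultures in liquid YEPD were exposed to 3 µM compound (final) for 15 or 45 min, with untreated controls sampled at the same times, in three biological replicates. Total RNA was extracted by glass-bead/phenol-chloroform disruption and integrity-checked. One-color Cy3-labelled cRNA (600 ng) was hybridized for 17 h at 65 °C to 8 × 15K arrays, and fold change was taken versus control.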

[9] = test system: Candida albicans; experiment: Upregulation of orf19.1438 gene expression in Candida albicans SC5314 at 3 uM after 15 mins by microarray method relative to control; format: functional
Summary of the method: (§2)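 Log-phase C. albicans SC5314 in liquid YEPD exposed to 3 µM final for 15 or 45 min; untreated controls taken at the same time points. Three biological replicates. RNA extracted by glass-bead/phenol-chloroform method and integrity checked. One-color Cy3-labeled cRNA (600 ng) hybridized 17 h at 65 °C to 8 × 15K arrays. Expression expressed as fold change versus control.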

[10] = test system: Candida albicans; experiment: Upregulation of orf19.2726 gene expression in Candida albicans SC5314 at 3 uM after 15 mins by microarray method relative to control; format: functional; summary of the method: as §1
[11] = test system: Candida albicans; experiment: Upregulation of orf19.3378 gene expression in Candida albicans SC5314 at 3 uM after 15 mins by microarray method relative to control; format: functional; summary of the method: as §1
[12] = test system: Candida albicans; experiment: Upregulation of CRZ2 gene expression in Candida albicans SC5314 at 3 uM after 15 mins by microarray method relative to control; format: functional; summary of the method: as §2
[13] = test system: Candida albicans; experiment: Upregulation of orf19.1438 gene expression in Candida albicans SC5314 at 3 uM after 45 mins by microarray method relative to control; format: functional; summary of the method: as §2
[14] = test system: Candida albicans; experiment: Upregulation of orf19.2726 gene expression in Candida albicans SC5314 at 3 uM after 45 mins by microarray method relative to control; format: functional; summary of the method: as §1
[15] = test system: Candida albicans; experiment: Upregulation of orf19.3378 gene expression in Candida albicans SC5314 at 3 uM after 45 mins by microarray method relative to control; format: functional; summary of the method: as §1
[16] = test system: Candida albicans; experiment: Upregulation of PDR16 gene expression in Candida albicans SC5314 at 3 uM after 45 mins by microarray method relative to control; format: functional; summary of the method: as §2
[17] = test system: Candida albicans; experiment: Upregulation of orf19.1887 gene expression in Candida albicans SC5314 at 3 uM after 45 mins by microarray method relative to control; format: functional; summary of the method: as §1
[18] = test system: Candida albicans; experiment: Upregulation of orf19.6873.1 gene expression in Candida albicans SC5314 at 3 uM after 45 mins by microarray method relative to control; format: functional; summary of the method: as §1
[19] = test system: Candida albicans; experiment: Antifungal activity against Candida albicans ATCC 60193 measured at 72 hrs by broth dilution assay; format: functional; conditions: ATCC 60193, 72 h
Summary of the method: (§3)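 EUCAST broth microdilution, including the update for non-fermenting yeasts (Cryptococcus, Geotrichum), on clinical and reference yeast isolates. Incubated at 37 °C and read at 24, 48 and 72 h. MIC taken as the lowest concentration with no visible growth. For Cryptococcus and Geotrichum, MICs were read only once growth was visible in the control row.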

[20] = test system: Candida albicans; experiment: Antifungal activity against Candida albicans 4T measured at 24 hrs by broth dilution assay; format: functional; summary of the method: as §3
[21] = test system: Candida albicans; experiment: Antifungal activity against Candida albicans 15T measured at 24 hrs by broth dilution assay; format: functional; summary of the method: as §3
[22] = test system: Pichia kudriavzevii; experiment: Antifungal activity against Candida krusei ATCC 14243 measured at 48 hrs by broth dilution assay; format: functional; conditions: ATCC 14243, 48 h; summary of the method: as §3
[23] = test system: Pichia kudriavzevii; experiment: Antifungal activity against Candida krusei ATCC 14243 measured at 72 hrs by broth dilution assay; format: functional; conditions: ATCC 14243, 72 h; summary of the method: as §3
[24] = test system: Pichia kudriavzevii; experiment: Antifungal activity against Candida krusei 193T measured at 24 hrs by broth dilution assay; format: functional; summary of the method: as §3
[25] = test system: Pichia kudriavzevii; experiment: Antifungal activity against Candida krusei 193T measured at 48 hrs by broth dilution assay; format: functional; summary of the method: as §3
[26] = test system: Candida parapsilosis; experiment: Antifungal activity against Candida parapsilosis 64E measured at 48 hrs by broth dilution assay; format: functional; conditions: Lodderomyces parapsilosis; summary of the method: as §3
[27] = test system: Candida parapsilosis; experiment: Antifungal activity against Candida parapsilosis 81E measured at 72 hrs by broth dilution assay; format: functional; conditions: Lodderomyces parapsilosis; summary of the method: as §3
[28] = test system: Candida tropicalis; experiment: Antifungal activity against Candida tropicalis 86E measured at 24 hrs by broth dilution assay; format: functional; summary of the method: as §3
[29] = test system: Cryptococcus neoformans; experiment: Antifungal activity against Cryptococcus neoformans measured at 72 hrs by broth dilution assay; format: functional; summary of the method: as §3
[30] = Antifungal activity against Geotrichum silvicola measured at 72 hrs by broth dilution assay; format: functional; summary of the method: as §3
[31] = test system: Magnusiomyces capitatus; experiment: Antifungal activity against Geotrichum capitatum measured at 24 hrs by broth dilution assay; format: functional; summary of the method: as §3
[32] = test system: Cryptococcus neoformans; experiment: Fungicidal activity against Cryptococcus neoformans at 40 uM measured at 72 hrs by time kill assay; format: functional, organism-based
[33] = test system: Pichia kudriavzevii; experiment: Fungicidal activity against Candida krusei ATCC 14243 assessed as reduction in CFU at 80 uM measured at 24 hrs by time kill assay relative to control; format: functional; conditions: ATCC 14243, 24 h
Summary of the method: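 EUCAST broth microdilution at 37 °C. From wells at MIC, 2×, 4× and 8× MIC, 10 µL aliquots were taken, serially 10-fold diluted in saline and plated on Sabouraud dextrose agar. Plates were incubated at 37 °C for 24/48 h, and 48 h for Cryptococcus and Geotrichum. Done in duplicate, detection limit 10 CFU/mL. A drop of at least 3 Log10 CFU/mL from the initial inoculum in 24 h counts as fungicidal; a smaller drop counts as fungistatic.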

## C/C=C/CNC(=N)NCCCCCCCCN1CCCCCCCCNC(=N)NC1=O
[1]
  Activity: inactive
[2]
  Activity: Active
[3]
  Ratio: 2
[4]
  Activity: Active
[5]
  Activity: Active
[6]
  Activity: Active
[7]
  Activity: Active
[8]
  fold change (FC): 17.22
[9]
  fold change (FC): 6.13
[10]
  fold change (FC): 5.86
[11]
  fold change (FC): 5.32
[12]
  fold change (FC): 2.28
[13]
  fold change (FC): 17.28
[14]
  fold change (FC): 6.56
[15]
  fold change (FC): 3.52
[16]
  fold change (FC): 6.89
[17]
  fold change (FC): 3.44
[18]
  fold change (FC): 1.9
[19]
  MIC: 5 µM (≈ 2.18 µg/mL)
[20]
  MIC: 5 µM (≈ 2.18 µg/mL)
[21]
  MIC: 5 µM (≈ 2.18 µg/mL)
[22]
  MIC: 80 µM (≈ 34.9 µg/mL)
[23]
  MIC: 80 µM (≈ 34.9 µg/mL)
[24]
  MIC: 10 µM (≈ 4.36 µg/mL)
[25]
  MIC: 80 µM (≈ 34.9 µg/mL)
[26]
  MIC: 40 µM (≈ 17.4 µg/mL)
[27]
  MIC: 40 µM (≈ 17.4 µg/mL)
[28]
  MIC: 2.5 µM (≈ 1.09 µg/mL)
[29]
  MIC: 20 µM (≈ 8.71 µg/mL)
[30]
  MIC: 10 µM (≈ 4.36 µg/mL)
[31]
  Activity: Active
[32]
  Activity: Active
[33]
  inhibition at 80 µM: 99.9%
